Laboratory results published in ChEMBL document CHEMBL4028916, “A Dipolar Cycloaddition Reaction To Access 6-Methyl-4,5,6,7-tetrahydro-1H-[1,2,3]triazolo[4,5-c]pyridines Enables the Discovery Synthesis and Preclinical Profiling of a P2X7 Antagonist Clinical Candidate” (J Med Chem, 2018).
One block for each molecule: values may come before it.

Key:
[1] = Partition coefficient, log D of the compound at pH 7.4; type: physicochemical; conditions: octanol/water
[2] = Apparent permeability across basolateral to apical side in human Caco2 cells; type: ADME, cell-based; conditions: Caco-2
Outline: (§1)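 Caco-2 bidirectional permeability, reported as Papp B-A/A-B (×10⁻⁶ cm/s).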

[3] = Apparent permeability across apical to basolateral side in human Caco2 cells; type: ADME, cell-based; conditions: Caco-2; outline: as §1
[4] = Clearance in cynomolgus monkey at 0.125 mg/kg, iv or 0.625 mg/kg, po by LC-MS/MS method; type: ADME, organism-based, Macaca fascicularis; conditions: in vivo
[5] = Oral bioavailability in Sprague-Dawley rat at […] by LC-MS/MS method; type: ADME, organism-based; conditions: in vivo
[6] = Oral bioavailability in Beagle dog at 0.625 mg/kg by LC-MS/MS method; type: ADME, organism-based, Canis lupus familiaris; conditions: in vivo
Outline: (§2)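 Single-dose PK in male Sprague-Dawley rats, beagle dogs or cynomolgus monkeys, given i.v. and p.o. as a solution in 50% PEG400/50% water or 20% HP-β-CD. Plasma measured by LC–MS/MS; parameters from noncompartmental analysis.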

[7] = Oral bioavailability in cynomolgus monkey at 0.625 mg/kg by LC-MS/MS method; type: ADME, organism-based, Macaca fascicularis; conditions: in vivo; outline: as §2
[8] = Volume of distribution at steady state in Sprague-Dawley rat at 0.5 mg/kg, iv or […], po by LC-MS/MS method; type: ADME, organism-based; conditions: in vivo, read-out: Vdss
[9] = Volume of distribution at steady state in Beagle dog at 0.125 mg/kg, iv or 0.625 mg/kg, po by LC-MS/MS method; type: ADME, organism-based, Canis lupus familiaris; conditions: in vivo, read-out: Vdss
[10] = Volume of distribution at steady state in cynomolgus monkey at 0.125 mg/kg, iv or 0.625 mg/kg, po by LC-MS/MS method; type: ADME, organism-based, Macaca fascicularis; conditions: in vivo, read-out: Vdss
[11] = Clearance in Sprague-Dawley rat at 0.5 mg/kg, iv or […], po by LC-MS/MS method; type: ADME, organism-based; conditions: in vivo
[12] = Clearance in Beagle dog at 0.125 mg/kg, iv or 0.625 mg/kg, po by LC-MS/MS method; type: ADME, organism-based, Canis lupus familiaris; conditions: in vivo
[13] = Half life in Sprague-Dawley rat at 0.5 mg/kg, iv by LC-MS/MS method; type: ADME, organism-based; conditions: in vivo; outline: as §2
[14] = Half life in Beagle dog at 0.125 mg/kg, iv by LC-MS/MS method; type: ADME, organism-based, Canis lupus familiaris; conditions: in vivo
[15] = Half life in cynomolgus monkey at 0.125 mg/kg, iv by LC-MS/MS method; type: ADME, organism-based, Macaca fascicularis; conditions: in vivo; outline: as §2
[16] = Cmax in Sprague-Dawley rat at 0.5 mg/kg, iv or […], po by LC-MS/MS method; type: ADME, organism-based; conditions: in vivo
[17] = Cmax in Beagle dog at 0.125 mg/kg, iv or 0.625 mg/kg, po by LC-MS/MS method; type: ADME, organism-based, Canis lupus familiaris; conditions: in vivo
[18] = Cmax in cynomolgus monkey at 0.125 mg/kg, iv or 0.625 mg/kg, po by LC-MS/MS method; type: ADME, organism-based, Macaca fascicularis; conditions: in vivo
[19] = AUC (24 hrs) in Sprague-Dawley rat at 0.5 mg/kg, iv or […], po by LC-MS/MS method; type: ADME, organism-based; conditions: in vivo
[20] = AUC (24 hrs) in Beagle dog at 0.125 mg/kg, iv or 0.625 mg/kg, po by LC-MS/MS method; type: ADME, organism-based, Canis lupus familiaris; conditions: in vivo
[21] = AUC (24 hrs) in cynomolgus monkey at 0.125 mg/kg, iv or 0.625 mg/kg, po by LC-MS/MS method; type: ADME, organism-based, Macaca fascicularis; conditions: in vivo
[22] = Cmax in rat at 250 mg/kg, po for 4 days; type: ADME, organism-based; set-up: dose 250 mg/kg, route oral; conditions: in vivo
[23] = Cmax in dog at 300 mg/kg, po for 5 days; type: ADME, organism-based, Canis lupus familiaris; set-up: dose 300 mg/kg, route oral; conditions: in vivo
[24] = AUC in rat dosed at 250 mg/kg, po for 4 days; type: ADME, organism-based; conditions: in vivo
[25] = AUC in dog at 300 mg/kg, po for 5 days; type: ADME, organism-based, Canis lupus familiaris; conditions: in vivo
[26] = Drug uptake in Sprague-Dawley rat brain administered at 10 mg/kg, po measured after 0.5 hrs; type: ADME, organism-based
Outline: (§3)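 Male Sprague Dawley rats (300–400 g) given 10 mg/kg p.o. One compound was dosed as a 0.5% HPMC suspension and the other as a 20% HP-β-cyclodextrin solution. Two animals per time point were killed with CO2 at 0.5, 2 and 6 h, and plasma and brain drug levels were taken. Data are mean ± SEM (n=2).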

[27] = Drug uptake in Sprague-Dawley rat brain administered at 10 mg/kg, po measured after 2.0 hrs; type: ADME, organism-based; outline: as §3
[28] = Drug uptake in Sprague-Dawley rat brain administered at 10 mg/kg, po measured after 6.0 hrs; type: ADME, organism-based; outline: as §3
[29] = Drug uptake in Sprague-Dawley rat plasma administered at 10 mg/kg, po measured after 0.5 hrs; type: ADME, organism-based; outline: as §3
[30] = Drug uptake in Sprague-Dawley rat plasma administered at 10 mg/kg, po measured after 2.0 hrs; type: ADME, organism-based; outline: as §3
[31] = Drug uptake in Sprague-Dawley rat plasma administered at 10 mg/kg, po measured after 6.0 hrs; type: ADME, organism-based; outline: as §3
[32] = Oral bioavailability in Sprague-Dawley rat at 5 mg/kg by LC-MS/MS method; type: ADME, organism-based; conditions: in vivo; outline: as §2
[33] = Oral bioavailability in Beagle dog at 1.25 mg/kg by LC-MS/MS method; type: ADME, organism-based, Canis lupus familiaris; conditions: in vivo; outline: as §2
[34] = Oral bioavailability in cynomolgus monkey at […] by LC-MS/MS method; type: ADME, organism-based, Macaca fascicularis; conditions: in vivo
[35] = Volume of distribution at steady state in Sprague-Dawley rat at 1 mg/kg, iv or 5 mg/kg, po by LC-MS/MS method; type: ADME, organism-based; conditions: in vivo, read-out: Vdss
[36] = Volume of distribution at steady state in Beagle dog at […], iv or 1.25 mg/kg, po by LC-MS/MS method; type: ADME, organism-based, Canis lupus familiaris; conditions: in vivo, read-out: Vdss
[37] = Volume of distribution at steady state in cynomolgus monkey at 0.5 mg/kg, iv or […], po by LC-MS/MS method; type: ADME, organism-based, Macaca fascicularis; conditions: in vivo, read-out: Vdss
[38] = Clearance in Sprague-Dawley rat at 1 mg/kg, iv or 5 mg/kg, po by LC-MS/MS method; type: ADME, organism-based; conditions: in vivo
[39] = Clearance in Beagle dog at […], iv or 1.25 mg/kg, po by LC-MS/MS method; type: ADME, organism-based, Canis lupus familiaris; conditions: in vivo
[40] = Clearance in cynomolgus monkey at 0.5 mg/kg, iv or […], po by LC-MS/MS method; type: ADME, organism-based, Macaca fascicularis; conditions: in vivo
[41] = Half life in Sprague-Dawley rat at 1 mg/kg, iv by LC-MS/MS method; type: ADME, organism-based; conditions: in vivo; outline: as §2
[42] = Half life in Beagle dog at […], iv by LC-MS/MS method; type: ADME, organism-based, Canis lupus familiaris; conditions: in vivo
[43] = Half life in cynomolgus monkey at 0.5 mg/kg, iv by LC-MS/MS method; type: ADME, organism-based, Macaca fascicularis; conditions: in vivo; outline: as §2
[44] = Cmax in Sprague-Dawley rat at 1 mg/kg, iv or 5 mg/kg, po by LC-MS/MS method; type: ADME, organism-based; conditions: in vivo
[45] = Cmax in Beagle dog at […], iv or 1.25 mg/kg, po by LC-MS/MS method; type: ADME, organism-based, Canis lupus familiaris; conditions: in vivo
[46] = Cmax in cynomolgus monkey at 0.5 mg/kg, iv or […], po by LC-MS/MS method; type: ADME, organism-based, Macaca fascicularis; conditions: in vivo
[47] = AUC (24 hrs) in Sprague-Dawley rat at 1 mg/kg, iv or 5 mg/kg, po by LC-MS/MS method; type: ADME, organism-based; conditions: in vivo
[48] = AUC (24 hrs) in Beagle dog at […], iv or 1.25 mg/kg, po by LC-MS/MS method; type: ADME, organism-based, Canis lupus familiaris; conditions: in vivo
[49] = AUC (24 hrs) in cynomolgus monkey at 0.5 mg/kg, iv or […], po by LC-MS/MS method; type: ADME, organism-based, Macaca fascicularis; conditions: in vivo
[50] = Cmax in rat at 125 mg/kg, po for 5 days; type: ADME, organism-based; set-up: dose 125 mg/kg, route oral; conditions: in vivo
[51] = Cmax in dog at 10 mg/kg, po for 5 days; type: ADME, organism-based, Canis lupus familiaris; set-up: dose 10 mg/kg, route oral; conditions: in vivo
[52] = AUC in rat at 125 mg/kg, po for 5 days; type: ADME, organism-based; conditions: in vivo
[53] = AUC in dog at 10 mg/kg, po for 5 days; type: ADME, organism-based, Canis lupus familiaris; conditions: in vivo
Plasma = assay: Plasma concentration in dog; type: ADME, Canis lupus familiaris
[54] = Plasma concentration in guinea pig; type: ADME, Cavia porcellus
Canis familiaris = species: Canis familiaris; assay: Toxicity in dog; set-up: species or system Canis lupus familiaris; conditions: in vivo
Cavia porcellus = species: Cavia porcellus; assay: Toxicity in guinea pig; conditions: in vivo

- logD [1]: 2.23
- Papp B→A [2]: 73 ×10⁻⁶ cm/s
- Papp A→B [3]: 49 ×10⁻⁶ cm/s
- clearance [4]: 26 mL/min/kg
- bioavailability [5]: 90%
- bioavailability [6]: 123%
- bioavailability [7]: 30%
- Vd [8]: 2.5 L/kg
- Vd [9]: 2.6 L/kg
- Vd [10]: 1.7 L/kg
- clearance [11]: 12 mL/min/kg
- clearance [12]: 3.8 mL/min/kg
- half-life [13]: 2.5 h
- half-life [14]: 8.8 h
- half-life [15]: 0.9 h
- Cmax [16]: 541 ng/mL
- Cmax [17]: 305 ng/mL
- Cmax [18]: 36 ng/mL
- AUC at 24 h [19]: 3190 ng·h/mL
- AUC at 24 h [20]: 3040 ng·h/mL
- AUC at 24 h [21]: 122 ng·h/mL
- Cmax [22]: 9260 ng/mL
- Cmax [23]: 5330 ng/mL
- AUC at 96 h [24]: 108000 ng·h/mL
- AUC at 120 h [25]: 78400 ng·h/mL
- concentration at 0.5 h [26]: 1060 ng/mL
- concentration at 2 h [27]: 2390 ng/mL
- concentration at 6 h [28]: 1620 ng/mL
- concentration at 0.5 h [29]: 855 ng/mL
- concentration at 2 h [30]: 1880 ng/mL
- concentration at 6 h [31]: 1050 ng/mL
Compound: C[C@H]1Cc2c(nnn2-c2ncc(F)cn2)CN1C(=O)c1cccc(C(F)(F)F)c1F

- logD [1]: 1.65
- Papp B→A [2]: 45 ×10⁻⁶ cm/s
- Papp A→B [3]: 35 ×10⁻⁶ cm/s
- bioavailability [32]: 81%
- bioavailability [33]: 98%
- bioavailability [34]: 97%
- Vd [35]: 1.7 L/kg
- Vd [36]: 1.4 L/kg
- Vd [37]: 1.3 L/kg
- clearance [38]: 3.7 mL/min/kg
- clearance [39]: 0.8 mL/min/kg
- clearance [40]: 2.6 mL/min/kg
- half-life [41]: 5.6 h
- half-life [42]: 21.2 h
- half-life [43]: 6 h
- Cmax [44]: 1750 ng/mL
- Cmax [45]: 1120 ng/mL
- Cmax [46]: 1860 ng/mL
- AUC at 24 h [47]: 17500 ng·h/mL
- AUC at 24 h [48]: 23300 ng·h/mL
- AUC at 24 h [49]: 16300 ng·h/mL
- Cmax [50]: 26000 ng/mL
- Cmax [51]: 10700 ng/mL
- AUC at 120 h [52]: 291000 ng·h/mL
- AUC at 120 h [53]: 167000 ng·h/mL
- concentration at 0.5 h [26]: 3040 ng/mL
- concentration at 2 h [27]: 2910 ng/mL
- concentration at 6 h [28]: 1990 ng/mL
- concentration at 0.5 h [29]: 3190 ng/mL
- concentration at 2 h [30]: 3430 ng/mL
- concentration at 6 h [31]: 2440 ng/mL
- Cp (Plasma): 2820 ng/mL
- Cp [54]: 4095 ng/mL
Compound: C[C@H]1Cc2c(nnn2-c2ncc(F)cn2)CN1C(=O)c1ccnc(C(F)(F)F)c1F [ZANVIPIXANT]
- NOAEL (Canis familiaris): 1280 ng/mL
- NOAEL (Cavia porcellus): 1850 ng/mL
